Screening results (PubChem)
KCNQ1 act: potentiates or activates the human KCNQ1 potassium channel. CHO-K1 KCNQ1, thallium flux FluxOR fluorescence; stronger effect = higher value. B-score at 10 µM. P51787. 310,000 compounds, 0.35% hits;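 active means fluorescence ratio B-score, a plate-corrected score, at least three library SD, with initial intensity B-score within 5 SD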
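Assay system: CHO-K1 cells stably expressing KCNQ1; Medium: assay buffer with matched DMSO; Also added: K+/Tl+ depolarizing stimulus; Dosing: single dose; Timing: dye 90 min, compound 20 min, room temperature; Measured by: kinetic FluxOR thallium fluorescence, 10-s 1-Hz baseline, 110-s post-stimulus read; Read-out: peak-minus-minimum fluorescence over initial fluorescence, negative-control normalized, B-scored.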
hERG rescue: shields human hERG channel from block by proarrhythmic agents. Q12809. CHO-hERG, FluxOR thallium flux, dofetilide IC70 present. activation (rescue from dofetilide block), less the hit threshold, % at 10 µM. 310,000 compounds, 0.51% hits. AID 1511;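 active means activation above the mean of controls blocked by dofetilide plus 5 SD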;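 further: thallium influx through hERG after potassium depolarization seen as dye fluorescence rise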
Target sequence (Q12809 whole entry, looked up): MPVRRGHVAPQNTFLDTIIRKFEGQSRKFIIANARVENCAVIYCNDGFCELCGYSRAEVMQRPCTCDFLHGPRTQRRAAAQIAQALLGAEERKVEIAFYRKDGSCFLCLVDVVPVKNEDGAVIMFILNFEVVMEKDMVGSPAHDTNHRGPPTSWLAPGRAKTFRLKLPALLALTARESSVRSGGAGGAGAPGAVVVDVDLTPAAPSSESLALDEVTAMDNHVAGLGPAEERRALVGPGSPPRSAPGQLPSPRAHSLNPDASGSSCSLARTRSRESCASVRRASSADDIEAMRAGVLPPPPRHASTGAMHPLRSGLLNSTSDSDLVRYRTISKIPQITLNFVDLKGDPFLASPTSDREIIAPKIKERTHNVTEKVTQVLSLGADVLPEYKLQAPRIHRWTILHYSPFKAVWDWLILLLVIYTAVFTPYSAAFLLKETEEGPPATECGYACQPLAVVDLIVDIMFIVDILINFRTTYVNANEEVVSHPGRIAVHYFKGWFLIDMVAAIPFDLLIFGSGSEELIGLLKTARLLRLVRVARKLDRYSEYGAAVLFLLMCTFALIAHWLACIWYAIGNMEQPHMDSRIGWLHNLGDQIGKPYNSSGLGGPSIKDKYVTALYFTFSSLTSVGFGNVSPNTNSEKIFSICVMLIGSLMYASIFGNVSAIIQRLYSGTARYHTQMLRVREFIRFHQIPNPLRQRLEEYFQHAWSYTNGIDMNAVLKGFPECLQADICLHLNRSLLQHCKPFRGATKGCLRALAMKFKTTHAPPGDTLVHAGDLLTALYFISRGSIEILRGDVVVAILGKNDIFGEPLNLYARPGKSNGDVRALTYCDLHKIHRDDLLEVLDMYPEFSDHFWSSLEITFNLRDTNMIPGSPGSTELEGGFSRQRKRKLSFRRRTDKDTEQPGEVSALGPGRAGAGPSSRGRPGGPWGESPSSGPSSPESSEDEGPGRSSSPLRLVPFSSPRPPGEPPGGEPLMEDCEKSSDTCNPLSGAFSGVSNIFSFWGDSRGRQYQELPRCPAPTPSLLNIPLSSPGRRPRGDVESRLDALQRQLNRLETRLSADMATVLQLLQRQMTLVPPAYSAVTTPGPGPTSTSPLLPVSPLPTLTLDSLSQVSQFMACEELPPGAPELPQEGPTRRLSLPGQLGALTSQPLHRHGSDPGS
Kir21 block: blocks the mouse Kir2.1 inward-rectifier potassium channel; P35561; HEK293-Kir2.1, FluxOR thallium flux fluorescence; stronger effect = lower value; B-score at 10 µM; 310,000 compounds, 0.85% hits;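 active means fluorescence ratio B-score at or below minus 3 SD of library scores, with starting-brightness B-score within 2 SD, cut at about -4.2 in these data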;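 further: channel flux triggered by added potassium and thallium sulfate stimulus; B-score of peak minus minimum fluorescence over baseline after thallium stimulus; more negative B-score means stronger Kir2.1 block with less thallium influx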
KCNK9 block: blocks the human KCNK9 two-pore domain potassium channel; Q9NPC2; HEK293 KCNK9, FluxOR thallium flux fluorescence; stronger effect = lower value; B-score at 10 µM; 310,000 compounds, 1.2% hits; AID 488922;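 active means ratio B-score over 3 SD below the library mean, with starting fluorescence within 5 SD of its mean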;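 further: negative B-score means less thallium flux so channel inhibition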
KCNQ1 inh: human KCNQ1 channel inhibition; AID 2642; CHO-K1 KCNQ1, FluxOR thallium flux fluorescence; stronger effect = higher value; P51787; B-score at 10 µM; 310,000 compounds, 1.3% hits;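 active means compounds whose thallium flux B-score, printed positive for inhibition, exceeds three library SD while starting fluorescence stays within three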;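 further: channel opened by potassium depolarization with thallium stimulus after 20 min compound exposure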
KCNK3 inh: human KCNK3 channel inhibition, primary screen. O14649. CHO-KCNK3 thallium flux, FluxOR fluorescence; stronger effect = lower value. B-score at 10 µM. 340,000 compounds, 0.84% hits. AID 602410;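 active means B-score under library mean minus 4 SD, starting fluorescence ratio at most library mean plus 5 SD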;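 further: more negative B-score means stronger inhibition of thallium flux through KCNK3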
KCNK9 block conf: human KCNK9 inhibitor confirmation | shares compounds with KCNK9 block | HEK293 KCNK9 cells, FluxOR thallium flux fluorescence | inhibition, % at 10 µM | 4,900 compounds, 43% hits | AID 492992;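 active means thallium signal inhibited by more than 5 SD of the compound-free buffer control wells, on both duplicate plates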
Kir2-1 spec: mouse Kir2.1 off-target activity of KCNK9 modulators | shares compounds with KCNK9 block | Kir2.1 cells, FluxOR thallium flux fluorescence | inhibition, % at 10 µM | 4,900 compounds, 4% hits;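 active means thallium signal drop more than 5 SD beyond the mean of the no-compound control wells, seen in both duplicate plates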;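 further: signal is fluorescence rise after thallium addition divided by baseline fluorescence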
HEK293 Tl ctr: second counter-screen for KCNK9 modulators: effect in non-induced cells; shares compounds with KCNK9 block; non-induced KCNK9-HEK293, FluxOR thallium flux; inhibition, % at 10 µM; 4,900 compounds, 40% hits;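 active means thallium signal drop beyond 5 SD of the untreated control mean, on both duplicate plates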
Each line names hits and unclear results; the compound was inactive in the other large screens (follow-up assays come after a bar, where shown). A selection: hits, their analogues and other compounds. The true share with any hit is near 3.8%.

COc1ccc(S(=O)(=O)Nc2cccc(S(=O)(=O)N3CCCCCC3)c2)cc1	KCNK9 block -8.17 | KCNK9 block conf 41.5% | Kir2-1 spec inactive | HEK293 Tl ctr 28.0%
O=C(NC(=S)Nc1ccccc1C(=O)O)c1cncc(Br)c1	none
COc1cc(OC)c(CN2CCN(c3ccc(F)cc3)CC2)cc1Br	none | KCNK9 block conf inactive | Kir2-1 spec inactive | HEK293 Tl ctr inactive
Cc1cc(C)c(C#N)c(SCc2cc3c(cc2Cl)OCO3)n1	KCNK9 block -8.5 | KCNK9 block conf 36% | Kir2-1 spec inactive | HEK293 Tl ctr 36%
COCCNC(=O)C(c1ccc(OC)cc1)N(Cc1ccco1)C(=O)CCC(=O)Nc1ccccn1 (configuration not stated)	none
CCCc1nc2ccccc2c(=O)n1/N=C/c1ccccc1O	KCNK9 block -8.4, KCNQ1 inh 6 | KCNK9 block conf 60.0% | Kir2-1 spec inactive | HEK293 Tl ctr 30.0%
CC1CCCN(C(=O)CCc2ccccc2)C1 (configuration not stated)	none
C/C=C1\COC(C(=O)NCc2ccccc2)(C(F)(F)F)C=C1C=C1CCCCC1 (configuration not stated)	KCNQ1 inh 7 | KCNK9 block conf inactive | Kir2-1 spec inactive | HEK293 Tl ctr inactive
Cc1ccc(N(Cc2ccc([N+](=O)[O-])cc2)C(=O)c2ccco2)cc1C	KCNK9 block -13 | KCNK9 block conf 56% | Kir2-1 spec inactive | HEK293 Tl ctr 42%
COc1cc(CN2CCN(Cc3ccccc3C(F)(F)F)CC2)cc(OC)c1OC	none | KCNK9 block conf inactive | Kir2-1 spec inactive | HEK293 Tl ctr inactive
O=C(NCCC1=CCCCC1)C(=O)NCC1OCCCN1S(=O)(=O)c1ccccc1 (configuration not stated)	none
COc1ccc(-c2cc(C(=O)OCC(=O)c3ccc(C)c([N+](=O)[O-])c3)c3ccccc3n2)cc1	none
Cc1ccc(OCc2nc(-c3ccccc3)no2)c(C)c1	none | KCNK9 block conf inactive | Kir2-1 spec inactive | HEK293 Tl ctr 39.5%
CC(NC(=O)c1cc2cc(Br)ccc2oc1=N)c1ccccc1 (configuration not stated)	none | KCNK9 block conf inactive | Kir2-1 spec inactive | HEK293 Tl ctr inactive
CCOc1ccc(CN2C(=O)c3ccccc3C2=O)cc1C(=O)NC1CC(C)(C)NC(C)(C)C1	none (no result: KCNQ1 act, hERG rescue, Kir21 block, KCNK9 block, KCNQ1 inh)
CC(C)CCOC(=O)C[N+](C)(C)CCOC1CC2CCC1(C)C2(C)C (configuration not stated)	none
COc1ccc(CN2CCCC(C(=O)c3cccc(OC(C)C)c3)C2)cc1Cn1cccn1 (configuration not stated)	none | KCNK9 block conf inactive | Kir2-1 spec inactive | HEK293 Tl ctr inactive
CCOC(=O)c1nn(-c2ccccc2F)c(-c2ccccc2)c1C(=O)c1ccccc1	KCNK9 block -11.4 | KCNK9 block conf 55.5% | Kir2-1 spec inactive | HEK293 Tl ctr inactive
O=C(CCc1ccccc1)OCCOC(=O)CCc1ccccc1	none
COc1ccccc1CN(C)CC(=O)Nc1ccc(Cl)cc1C(F)(F)F	KCNK9 block -14.3 | KCNK9 block conf 49.0% | Kir2-1 spec inactive | HEK293 Tl ctr 42.5%
Nc1nc(Nc2ccccc2F)nc(NCc2ccccc2)c1[N+](=O)[O-]	none
O=C(O)c1ccccc1-c1ccccc1C(=O)Nc1ccc(-c2nc3cc(Cl)ccc3o2)cc1	none | KCNK9 block conf inactive | Kir2-1 spec inactive | HEK293 Tl ctr inactive
CCOc1ccccc1NC(=O)c1nc(-c2ccccc2)oc1C	KCNK9 block -12 | KCNK9 block conf inactive | Kir2-1 spec inactive | HEK293 Tl ctr 25%
Cc1ccc(Cn2cc(SCC(=O)Nc3nccs3)c3ccccc32)cc1	none | KCNK9 block conf inactive | Kir2-1 spec inactive | HEK293 Tl ctr inactive
C=CCn1c(SCC(=O)Nc2ccccc2F)nnc1C(C)NC(=O)c1ccccc1F (configuration not stated)	none
Cc1cc(C)c(C#N)c(SCc2ccccc2C)n1	none
COc1cc(C(CCN2CCN(c3ccccc3)CC2)c2c(OC)cc(OC)c3c(C)cc(=O)oc23)cc(OC)c1OC (configuration not stated)	none | KCNK9 block conf inactive | Kir2-1 spec inactive | HEK293 Tl ctr inactive
COc1ccc(-n2c(N3CCN(C)CC3)nc3sc4c(c3c2=O)CCCCC4)cc1	none
COc1ccccc1C(c1nnnn1C(C)(C)C)N1CCN(C(=O)c2ccco2)CC1 (configuration not stated)	KCNK9 block -13.6 | KCNK9 block conf 54.5% | Kir2-1 spec inactive | HEK293 Tl ctr 45.5%
CC(C)=C1SC(N2CCN(c3cccc(C(F)(F)F)c3)CC2)=NC1=O	none
COCCn1c(SCc2ccc(F)cc2)nc2ccccc2c1=O	KCNK9 block -15 | KCNK9 block conf 68% | Kir2-1 spec inactive | HEK293 Tl ctr 38%
Cc1ccc(C)c(OCC(=O)N2CCc3ccccc3C2)c1	none | KCNK9 block conf inactive | Kir2-1 spec inactive | HEK293 Tl ctr inactive
COC(=O)c1cc2ccsc2n1Cc1nc(-c2ccc(OC)cc2)oc1C	KCNK9 block -8.4 | KCNK9 block conf 40% | Kir2-1 spec inactive | HEK293 Tl ctr 52%
Nc1c(-c2ccccc2)c(CSc2nc3ccccc3[nH]2)nn1-c1cccc(Cl)c1	KCNK9 block -12.8 | KCNK9 block conf 71.0% | Kir2-1 spec inactive | HEK293 Tl ctr 38.5%
CCOC(=O)c1ccc(N=c2sc(C(=O)OC)cc(=O)n2Cc2ccco2)cc1	none | KCNK9 block conf inactive | Kir2-1 spec inactive | HEK293 Tl ctr 38%
COc1ccc2c(c1)C(=NNc1ccc(C(=O)O)cc1)c1cc(OC)ccc1-2	none | KCNK9 block conf inactive | Kir2-1 spec inactive | HEK293 Tl ctr inactive
COc1ccc2nc(/C=N/NC(=O)[C@H](CCSC)NC(=O)OC(C)(C)C)ccc2c1	none
Cc1noc(C)c1S(=O)(=O)NC1CCN(Cc2ccccc2)CC1	none
O=C(NCc1ccccc1)c1onc(CSc2ccccn2)c1C(=O)NCc1ccccc1	none | KCNK9 block conf inactive | Kir2-1 spec inactive | HEK293 Tl ctr inactive
COCCNC(=S)Nc1ccc(N2CCOCC2)c(S(=O)(=O)Nc2ccccc2OC)c1	none (no result: KCNQ1 act, hERG rescue, Kir21 block, KCNK9 block, KCNQ1 inh)
CC(=O)Nc1ccc(NC(=O)CC(c2ccccc2)c2ccccc2)cc1	none
CC(=O)c1ccc(C(=O)N2CCCC(C(=O)c3ccc(Cl)cc3)C2)s1 (configuration not stated)	none | KCNK9 block conf inactive | Kir2-1 spec inactive | HEK293 Tl ctr inactive
CCN(Cc1ccccc1)S(=O)(=O)c1ccc(OC)c2ncccc12	none
